Columns and labels:
MCF7 cells = assay: Cell cycle analysis; assay type: cell-based; details: for cells in G1 phase / cells in G2 (G2/M) phase / S phase population: MCF7, 24 hours; for cells in G1 phase / cells in G2 (G2/M) phase / G1 phase population / G2 (G2/M) phase population: compounds at IC50, ETP 10 μM; for G1 phase population / G2 (G2/M) phase population: MCF7, 48 hours; for S phase population: compounds at IC50
Summary of the method: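 MCF7 cells were treated with the test compounds for 24 and 48 h, with etoposide as the positive control and 0.1% DMSO as the vehicle. Cells were stained with propidium iodide and their G1, S and G2 distribution was read by flow cytometry. n = 3; two-way ANOVA with Tukey's test.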

MCF7 cell line = assay: γH2AX labelling for DNA double-strand breaks; assay type: cell-based; details: compounds at IC50, etoposide 10 μM
Summary of the method: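 To detect DNA double-strand breaks, MCF7 cells were exposed to the test compounds for 24 and 48 h, with etoposide as the positive control and 0.1% DMSO as the vehicle. γH2AX labelling was quantified by flow cytometry. n = 3; two-way ANOVA with Tukey's test.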

MCF7 breast cancer cells = assay: Apoptosis, annexin V staining and flow cytometry; assay type: cell-based
Summary of the method: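 MCF7 cells were exposed to the test compounds for 24 or 48 h, with etoposide (10 μM) as the positive control and 0.1% DMSO as the untreated control. Cells were stained with annexin V and analysed by flow cytometry into live, early apoptotic and late apoptotic fractions.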

[1] = tested on: MCF7 (ATCC – HTB-22, breast carcinoma); assay: MTT cell viability assay, MCF7; assay type: cell-based; details: for IC50: Homo sapiens, MCF7, read-out: IC50 MCF7; for higher potency compared to previously reported fused pyran derivative III: MCF7 IC50 versus III
[2] = tested on: A549 (ATCC – CCL-185, lung carcinoma); assay: MTT cell viability assay, A549; assay type: cell-based; details: Homo sapiens, A549, read-out: IC50 A549
[3] = tested on: HCT116 (ATCC – CCL-247, colon carcinoma); assay: MTT cell viability assay, HCT116; assay type: cell-based; details: Homo sapiens, HCT-116, read-out: IC50 HCT116
MCF-7 cells = assay: Colony formation assay; assay type: cell-based
MCF7 spheroids = assay: Spheroid formation assay; assay type: cell-based; details: 72 hours of treatment
Summary of the method: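 Agar was liquefied in normal saline, sterilized and cast into 3D molds, which were rinsed with culture medium. MCF7 cells were seeded onto the molds and left 20 min to adhere, then medium with varied test-compound concentrations was added. Spheroid dimensions were tracked by live-cell imaging and compared with untreated controls.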

[4] = tested on: chorioallantoic membrane (CAM) blood vessel formation; assay: Ex ovo chorioallantoic membrane; assay type: in vivo, chicken; details: concentration-dependent, over time
[5] = tested on: MRC5 (ATCC – CCL-171, human diploid fibroblast cell line)
[6] = tested on: MRC5 (ATCC – CCL-171, human diploid fibroblast cell line); assay: cells; details: MRC5, read-out: IC50 MRC5
[7] = MCF7, 24 hours, compounds at IC50, etoposide 10 μM
[8] = MCF7, 48 hours, compounds at IC50, etoposide 10 μM
[9] = MCF7, 24 hours, compounds at IC50

In the case of COc1cc([C@@H]2c3cc4c(cc3[C@@H](O[C@@H]3O[C@@H]5CO[C@@H](C)O[C@H]5[C@H](O)[C@H]3O)[C@H]3COC(=O)[C@H]23)OCO4)cc(OC)c1O [Etoposide, reference compound], the “cells in G1 phase” value (MCF7 cells) is reported as 26.61 ± 0.54%, the “cells in G2 (G2/M) phase” value (MCF7 cells) is reported as 49.03 ± 0.99% and the G1 phase population (MCF7 cells) is reported as 18.3 ± 1.67%. For the same molecule, the “G2 (G2/M) phase population” value (MCF7 cells) was 59.36 ± 4.79%, the γH2AX levels (MCF7 cell line; MCF7, 24 hours) was 8.8 ± 0.62 and the γH2AX levels (MCF7 cell line; MCF7, 48 hours) was 39.44 ± 1.69. For the same molecule, the early apoptotic cells (MCF7 breast cancer cells; [7]) was 6.42 ± 0.27%, the late apoptotic cells (MCF7 breast cancer cells; [7]) was 12.25 ± 0.08% and the early apoptotic cells (MCF7 breast cancer cells; [8]) was 3.28 ± 0.16%. For the same molecule, the late apoptotic cells (MCF7 breast cancer cells; [8]) was 11.8 ± 0.29% and the live cells (MCF7 breast cancer cells; [8]) was 83.15 ± 0.50%.
Cc1nccn1-c1ccc(C2C(C#N)=C(N)OC3=C2C(=O)CC(C)(C)C3)cc1 (stereo not shown) [Compound 8a, 2-Amino-7,7-dimethyl-4-(4-(2-methyl-1H-imidazol-1-yl)phenyl)-5-oxo-5,6,7,8-tetrahydro-4H-chromene-3-carbonitrile] was tested, and the IC50 [1] was 8.24 ± 0.19 µM, the “higher potency compared to previously reported fused pyran derivative III” value [1] was 1.5 fold and the IC50 [2] was 111 ± 4.91 µM. The IC50 [3] was 143 ± 6.35 µM, the “percentage of colony formation” value (MCF-7 cells; MCF-7, compound at IC10) was 94.3 ± 4.04% and the “percentage of colony formation” value (MCF-7 cells; MCF-7, compound at IC50) was 74.3 ± 2.08%. For the same molecule, the “percentage of colony formation” value (MCF-7 cells; MCF-7, compound at IC90) was 5.67 ± 4.04%, the “spheroid size versus untreated control” value (MCF7 spheroids) was “pronounced reduction in size” and the S phase population (MCF7 cells) was 21.11 ± 3.39%. The “cells in G1 phase” value (MCF7 cells) was 37.08 ± 5.07%, the “cells in G2 (G2/M) phase” value (MCF7 cells) was 30.63 ± 4.35% and the G1 phase population (MCF7 cells) was 47.08 ± 0.6%. It also gave a γH2AX levels (MCF7 cell line; MCF7, 24 hours) of 2.89 ± 0.99, a γH2AX levels (MCF7 cell line; MCF7, 48 hours) of 20.3 ± 2.74 and a live cells (MCF7 breast cancer cells; [9]) of 86.4 ± 0.15%. For the same molecule, the early apoptotic cells (MCF7 breast cancer cells; [7]) was 4.27 ± 0.20%, the late apoptotic cells (MCF7 breast cancer cells; [7]) was 7.6 ± 0.01% and the early apoptotic cells (MCF7 breast cancer cells; [8]) was 5.89 ± 0.20%. For the same molecule, the late apoptotic cells (MCF7 breast cancer cells; [8]) was 6.17 ± 0.13%, the “new blood vessel formation versus untreated controls” value [4] was “significant reduction in new blood vessel formation” and the “toxicity to MRC5 (MCR5) cells” value [5] was “nontoxic”. The IC50 [6] was over 200 µM.
Cc1cc2c(c(=O)o1)C(c1ccc(OCc3cn(-c4ccccc4)nn3)cc1)C(C#N)=C(N)O2 (stereo not shown) [Compound 17a, 2-Amino-7-methyl-5-oxo-4-(4-((1-phenyl-1H-1,2,3-triazol-4-yl)methoxy)phenyl)-4H,5H-pyrano[4,3-b]pyran-3-carbonitrile] gave an IC50 [1] of over 200 µM, an IC50 [2] of 80.5 ± 4.68 µM and an IC50 [3] of over 200 µM. It also gave an IC50 [6] of over 200 µM.
In the case of Cc1cn(-c2ccc(C3C(C#N)=C(N)OC4=C3C(=O)CC(C)(C)C4)cc2)cn1 (stereo not shown) [Compound 8b, 2-Amino-7,7-dimethyl-4-(4-(4-methyl-1H-imidazol-1-yl)phenyl)-5-oxo-5,6,7,8-tetrahydro-4H-chromene-3-carbonitrile], the IC50 [1] is reported as 4.22 ± 0.81 µM, the “higher potency compared to previously reported fused pyran derivative III” value [1] is reported as 3 fold and the IC50 [2] is reported as 110 ± 4.94 µM. The IC50 [3] was 129 ± 5.79 µM, the “percentage of colony formation” value (MCF-7 cells; MCF-7, compound at IC10) was 97.7 ± 1.53% and the “percentage of colony formation” value (MCF-7 cells; MCF-7, compound at IC50) was 76 ± 2.65%. The “percentage of colony formation” value (MCF-7 cells; MCF-7, compound at IC90) was 15 ± 5%, the “spheroid size versus untreated control” value (MCF7 spheroids) was “marked reduction in size” and the S phase population (MCF7 cells) was 15.11 ± 2.59%. For the same molecule, the “cells in G1 phase” value (MCF7 cells) was 41.59 ± 7.44%, the “cells in G2 (G2/M) phase” value (MCF7 cells) was 30.79 ± 5.11% and the G1 phase population (MCF7 cells) was 45.22 ± 0.82%. The “G2 (G2/M) phase population” value (MCF7 cells) was 28.83 ± 0.52%, the γH2AX levels (MCF7 cell line; MCF7, 24 hours) was 4.71 ± 0.75 and the γH2AX levels (MCF7 cell line; MCF7, 48 hours) was 21.62 ± 3.38. It also gave a live cells (MCF7 breast cancer cells; [9]) of 87.55 ± 0.08%, an early apoptotic cells (MCF7 breast cancer cells; [7]) of 2.66 ± 0.12% and a late apoptotic cells (MCF7 breast cancer cells; [7]) of 7.87 ± 0.02%. It also gave a debris/dead cells (MCF7 breast cancer cells; MCF7, 48 hours, compound at IC50) of 0.82 ± 0.30%, an early apoptotic cells (MCF7 breast cancer cells; [8]) of 5.27 ± 0.13% and a late apoptotic cells (MCF7 breast cancer cells; [8]) of 9.46 ± 0.22%. The live cells (MCF7 breast cancer cells; [8]) was 84.45 ± 0.64%, the “new blood vessel formation versus untreated controls” value [4] was “significant reduction in new blood vessel formation” and the “toxicity to MRC5 (MCR5) cells” value [5] was “nontoxic”. For the same molecule, the IC50 [6] was over 200 µM.
For N#CC1=C(N)Oc2c(c(=O)oc3ccccc23)C1c1ccc(OCc2cn(-c3ccc(Cl)cc3)nn2)cc1 (stereo not shown) [Compound 15b, 2-Amino-4-(4-((1-(4-chlorophenyl)-1H-1,2,3-triazol-4-yl)methoxy)phenyl)-5-oxo-4H,5H-pyrano[3,2-c]chromene-3-carbonitrile], the IC50 [1] was over 200 µM, the IC50 [2] was over 200 µM and the IC50 [3] was over 200 µM. For the same molecule, the IC50 [6] was over 200 µM.
For Cc1cc(C)n(-c2ccc(C3C(C#N)=C(N)OC4=C3C(=O)CCC4)cc2)n1 (stereo not shown) [Compound 7c, 2-Amino-4-(4-(3,5-dimethyl-1H-pyrazol-1-yl)phenyl)-5-oxo-5,6,7,8-tetrahydro-4H-chromene-3-carbonitrile], the IC50 [1] was 22.9 ± 1.31 µM, the IC50 [2] was over 200 µM and the IC50 [3] was 194 ± 6.01 µM. It also gave an IC50 [6] of over 200 µM.
